Test system: relapsed/refractory B‐cell malignancies
Test: Anti-tumour activity assessment by disease-specific tumour response criteria
Type: in vivo, human (Chinese patients)
Outline: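 Oral test compound at 320 mg QD or 160 mg BID until progression or unacceptable toxicity. Investigators assessed response every 12 weeks for one year after the first dose, then every 24 weeks. Criteria were iwCLL for CLL, NCI Working Group NHL criteria for SLL, FL, MZL and MCL, and International Workshops on WM criteria for WM. 95% CIs for rates were computed by Clopper–Pearson.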

[1] = part I, 160 mg BID, CLL/SLL (n = 5)
[2] = part I, 160 mg BID, NHL (n = 5)
[3] = part I, 160 mg BID, Total (N = 11)
[4] = part I, 320 mg QD, CLL/SLL (n = 4)
[5] = part I, 320 mg QD, Total (N = 10)

C=CC(=O)N1CCC([C@@H]2CCNc3c(C(N)=O)c(-c4ccc(Oc5ccccc5)cc4)nn32)CC1 [zanubrutinib]
Best overall response: CR (CLL/SLL (n = 9)): 3 (33.3) n (%) | Best overall response: CRi (CLL/SLL (n = 9)): 0 (0.0) n (%) | Best overall response: Discontinued prior to first assessment (CLL/SLL (n = 9)): 0 (0.0) n (%) | Best overall response: MR (CLL/SLL (n = 9)): 0 (0.0) n (%) | Best overall response: PD (CLL/SLL (n = 9)): 0 (0.0) n (%) | Best overall response: PR (CLL/SLL (n = 9)): 5 (55.6) n (%) | Best overall response: PR‐L (CLL/SLL (n = 9)): 1 (11.1) n (%) | Best overall response: Stable disease (CLL/SLL (n = 9)): 0 (0.0) n (%) | Best overall response: VGPR (CLL/SLL (n = 9)): 0 (0.0) n (%) | Complete response rate (CLL/SLL (n = 9)): 3 (33.3) n (%) | Overall response rate (CLL/SLL (n = 9)): 9 (100.0) n (%) | Partial response rate (PR or better) (CLL/SLL (n = 9)): 8 (88.9) n (%) | median PFS (CLL/SLL patients): 44.3 months | Best overall response: CR (FL (n = 26)): 4 (15.4) n (%) | Best overall response: CRi (FL (n = 26)): 0 (0.0) n (%) | Best overall response: Discontinued prior to first assessment (FL (n = 26)): 3 (11.5) n (%) | Best overall response: MR (FL (n = 26)): 0 (0.0) n (%) | Best overall response: PD (FL (n = 26)): 4 (15.4) n (%) | Best overall response: PR (FL (n = 26)): 8 (30.8) n (%) | Best overall response: PR‐L (FL (n = 26)): 0 (0.0) n (%) | Best overall response: Stable disease (FL (n = 26)): 7 (26.9) n (%) | Best overall response: VGPR (FL (n = 26)): 0 (0.0) n (%) | Complete response rate (FL (n = 26)): 4 (15.4) n (%) | Overall response rate (FL (n = 26)): 12 (46.2) n (%) | Partial response rate (PR or better) (FL (n = 26)): 12 (46.2) n (%) | Best overall response: CR (MCL (n = 2)): 1 (50.0) n (%) | Best overall response: CRi (MCL (n = 2)): 0 (0.0) n (%) | Best overall response: Discontinued prior to first assessment (MCL (n = 2)): 0 (0.0) n (%) | Best overall response: MR (MCL (n = 2)): 0 (0.0) n (%) | Best overall response: PD (MCL (n = 2)): 0 (0.0) n (%) | Best overall response: PR (MCL (n = 2)): 0 (0.0) n (%) | Best overall response: PR‐L (MCL (n = 2)): 0 (0.0) n (%) | Best overall response: Stable disease (MCL (n = 2)): 1 (50.0) n (%) | Best overall response: VGPR (MCL (n = 2)): 0 (0.0) n (%) | Complete response rate (MCL (n = 2)): 1 (50.0) n (%) | Overall response rate (MCL (n = 2)): 1 (50.0) n (%) | Partial response rate (PR or better) (MCL (n = 2)): 1 (50.0) n (%) | Best overall response: CR (MZL (n = 5)): 0 (0.0) n (%) | Best overall response: CRi (MZL (n = 5)): 0 (0.0) n (%) | Best overall response: Discontinued prior to first assessment (MZL (n = 5)): 2 (40.0) n (%) | Best overall response: MR (MZL (n = 5)): 0 (0.0) n (%) | Best overall response: PD (MZL (n = 5)): 0 (0.0) n (%) | Best overall response: PR (MZL (n = 5)): 0 (0.0) n (%) | Best overall response: PR‐L (MZL (n = 5)): 0 (0.0) n (%) | Best overall response: Stable disease (MZL (n = 5)): 3 (60.0) n (%) | Best overall response: VGPR (MZL (n = 5)): 0 (0.0) n (%) | Complete response rate (MZL (n = 5)): 0 (0.0) n (%) | Overall response rate (MZL (n = 5)): 0 (0.0) n (%) | Partial response rate (PR or better) (MZL (n = 5)): 0 (0.0) n (%) | Best overall response: CR (Total (N = 44)): 8 (18.2) n (%) | Best overall response: CRi (Total (N = 44)): 0 (0.0) n (%) | Best overall response: Discontinued prior to first assessment (Total (N = 44)): 5 (11.4) n (%) | Best overall response: MR (Total (N = 44)): 0 (0.0) n (%) | Best overall response: PD (Total (N = 44)): 4 (9.1) n (%) | Best overall response: PR (Total (N = 44)): 14 (31.8) n (%) | Best overall response: PR‐L (Total (N = 44)): 1 (2.3) n (%) | Best overall response: Stable disease (Total (N = 44)): 12 (27.3) n (%) | Best overall response: VGPR (Total (N = 44)): 0 (0.0) n (%) | Complete response rate (Total (N = 44)): 8 (18.2) n (%) | Overall response rate (Total (N = 44)): 23 (52.3) n (%) | Partial response rate (PR or better) (Total (N = 44)): 22 (50.0) n (%) | Best overall response: CR (WM (n = 2)): 0 (0.0) n (%) | Best overall response: CRi (WM (n = 2)): 0 (0.0) n (%) | Best overall response: Discontinued prior to first assessment (WM (n = 2)): 0 (0.0) n (%) | Best overall response: MR (WM (n = 2)): 0 (0.0) n (%) | Best overall response: PD (WM (n = 2)): 0 (0.0) n (%) | Best overall response: PR (WM (n = 2)): 1 (50.0) n (%) | Best overall response: PR‐L (WM (n = 2)): 0 (0.0) n (%) | Best overall response: Stable disease (WM (n = 2)): 1 (50.0) n (%) | Best overall response: VGPR (WM (n = 2)): 0 (0.0) n (%) | Complete response rate (WM (n = 2)): 0 (0.0) n (%) | Overall response rate (WM (n = 2)): 1 (50.0) n (%) | Partial response rate (PR or better) (WM (n = 2)): 1 (50.0) n (%) | complete response rate (CRR) (all 44 patients): 18.2% | overall response rate (ORR) (all 44 patients): 52.3% | median PFS (all patients): 16.4 months | median DOR (PR‐L or better) (all responders): 13.9 months | median time to response (all subtypes, responders (n = 23)): 2.8 months | Complete response rate [1]: 2 (40.0) n (%) | Overall response rate [1]: 5 (100.0) n (%) | Partial response rate (PR or better) [1]: 4 (80.0) n (%) | Complete response rate [2]: 1 (20.0) n (%) | Overall response rate [2]: 3 (60.0) n (%) | Partial response rate (PR or better) [2]: 3 (60.0) n (%) | Complete response rate [3]: 3 (27.3) n (%) | Overall response rate [3]: 8 (72.7) n (%) | Partial response rate (PR or better) [3]: 7 (63.6) n (%) | Complete response rate (part I, 160 mg BID, WM (n = 1)): 0 (0.0) n (%) | Overall response rate (part I, 160 mg BID, WM (n = 1)): 0 (0.0) n (%) | Partial response rate (PR or better) (part I, 160 mg BID, WM (n = 1)): 0 (0.0) n (%) | Complete response rate [4]: 1 (25.0) n (%) | Overall response rate [4]: 4 (100.0) n (%) | Partial response rate (PR or better) [4]: 4 (100.0) n (%) | Complete response rate (part I, 320 mg QD, NHL (n = 5)): 1 (20.0) n (%) | Overall response rate (part I, 320 mg QD, NHL (n = 5)): 3 (60.0) n (%) | Partial response rate (PR or better) (part I, 320 mg QD, NHL (n = 5)): 3 (60.0) n (%) | Complete response rate [5]: 2 (20.0) n (%) | Overall response rate [5]: 8 (80.0) n (%) | Partial response rate (PR or better) [5]: 8 (80.0) n (%) | Complete response rate (part I, 320 mg QD, WM (n = 1)): 0 (0.0) n (%) | Overall response rate (part I, 320 mg QD, WM (n = 1)): 1 (100.0) n (%) | Partial response rate (PR or better) (part I, 320 mg QD, WM (n = 1)): 1 (100.0) n (%) | Study day at disease progression (patient 101 016, FL): Day 162 | Study day at disease progression (patient 102 002, CLL): Day 672 | BOR by investigator (patient 102 004, WM): Stable disease | Study day at disease progression (patient 102 004, WM): Day 336 | BOR by investigator (patient 102 006, CLL): PR‐L | Study day at disease progression (patient 102 006, CLL): Day 1345 | CRR (patients with CLL/SLL): 33.3% | median overall survival (total population): not reached
